In publication PMC8969127 (Molecular Pharmacology, 2022):
Read-outs that look alike come from different tables or passages of the source.

What was measured:
Format in all cases: cell-based
[1] = target: T1, CatSper (Homo sapiens, UniProt Q7RTX7+Q86XQ3+Q8NEC5+Q96P56); assay: Human sperm calcium influx assay, activation; conditions: for Emax: read-out: Emax, %, Steroid Alone; for Emax, %, Steroid Alone: percent of response to saturating PROG (3 µM); for fold less potent than PROG (calcium influx): relative to PROG; for fold lower activity than the corresponding pregnanolones (10–11): hydroxylation of the 21 position
How it was run: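 Semen from healthy donors was liquefied at 37 °C, washed twice in low pH/low K+ buffer (pH 6.7, 0.2 mM CaCl2), then loaded with 10 µM Fluo-4-AM plus 1 mM probenecid, 30 min, room temperature, dark. On FLIPR, buffer was added first, then openers 2 min later. Fluorescence was read for 7 min at 2-s intervals. EC50 came from 8-point, 3-fold dilutions in duplicate, peak height, four-parameter fit. Emax is relative to 3 µM progesterone. Activators were retested with 30 µM mibefradil.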

[2] = target: T1, CatSper; conditions: for IC50: human sperm, mean ±SD
[3] = tested on: human sperm; assay: Computer-assisted sperm analysis
How it was run: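 Donor semen was liquefied ≥40 min at 37 °C, then swim-up in HAM's F10 for 1 h at 37 °C, 5% CO2. Cells were adjusted to 10x10^6/mL and capacitated in HAM's F10 with 5% BSA and 15 mM NaHCO3 at 37 °C, 5% CO2, with test compound or DMSO. HAM was induced with 100 nM progesterone or 100 nM PGE1. CASA at 37 °C used ≥10 fields, ≥200 cells. Motility classes came from VAP/VSL/VCL-derived LIN and STR, normalized to vehicle controls, ≥3 experiments.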

[4] = pEC50, calcium influx, Steroid Alone, human sperm, mean ±SD

| SMILES | EC50 [1, 4] | Emax [1] | pEC50, calcium influx, Steroid Alone ([1]; human sperm, mean ±SD) | Emax, %, Steroid Alone [1] | further results |
| --- | --- | --- | --- | --- | --- |
| CCCCC[C@H](O)/C=C/[C@H]1[C@H](O)CC(=O)[C@@H]1CCCCCCC(=O)O [compound 2, prostaglandin E1] | 3.98 nM | 101% |  |  |  |
| CC(=O)[C@H]1CC[C@H]2[C@@H]3CC[C@H]4C[C@H](O)CC[C@]4(C)[C@H]3CC[C@]12C [compound 10, 3α,5α-pregnanolone] |  |  | 6.56 ± 0.21 | 85% |  |
| CC(=O)[C@H]1CC[C@H]2[C@@H]3CC[C@@H]4C[C@H](O)CC[C@]4(C)[C@H]3CC[C@]12C [compound 11, 3α,5β-pregnanolone] |  |  | 6.26 ± 0.25 | 102% |  |
| CC(=O)[C@H]1CC[C@H]2[C@@H]3CC[C@H]4C[C@@H](O)CC[C@]4(C)[C@H]3CC[C@]12C [compound 12, 3β,5α-pregnanolone] |  |  | 7.16 ± 0.11 | 99% |  |
| CC(=O)[C@H]1CC[C@H]2[C@@H]3CC[C@@H]4C[C@@H](O)CC[C@]4(C)[C@H]3CC[C@]12C [compound 13, 3β,5β-pregnanolone] |  |  | 6.89 ± 0.20 | 92% |  |
| CC(=O)[C@H]1CC[C@H]2[C@@H]3CC[C@H]4CC(=O)CC[C@]4(C)[C@H]3CC[C@]12C [compound 14, 5α-dihydroprogesterone] |  |  | 6.99 ± 0.05 | 87% | fold less potent than PROG (calcium influx) [1]: ~30 fold |
| CC(=O)[C@H]1CC[C@H]2[C@@H]3CC[C@H]4CC(=O)CC[C@]4(C)[C@H]3CC[C@]12C [compound 15, 5β-dihydroprogesterone] |  |  | 6.87 ± 0.17 | 95% | fold less potent than PROG (calcium influx) [1]: ~30 fold |
| CC(=O)[C@H]1CC[C@H]2[C@@H]3C[C@@H]4O[C@@]45CC(=O)CC[C@]5(C)[C@H]3CC[C@]12C [compound 16, 5α,6α-epoxypregnan-3,20-dione] | 832 nM | 83% |  |  |  |
| CC(=O)[C@H]1CC[C@H]2[C@@H]3C[C@H]4O[C@]45CC(=O)CC[C@]5(C)[C@H]3CC[C@]12C [compound 17, 5β,6β-epoxypregnan-3,20-dione] | 417 nM | 84% |  |  |  |
| CC(=O)[C@H]1CC[C@H]2[C@@H]3CCC4=CC(=O)C(C)(C)C[C@]4(C)[C@H]3CC[C@]12C [compound 18, 2,2-dimethylprogesterone] |  |  | 6.31 ± 0.16 | 99% | fold less potent than PROG (calcium influx) [1]: 135 fold |
| CC(=O)[C@H]1CC[C@H]2[C@@H]3C[C@@H](C)C4=CC(=O)CC[C@]4(C)[C@H]3CC[C@]12C [compound 19, 6β-methylprogesterone] |  |  | 6.58 ± 0.12 | 90% |  |
| CC(=O)[C@H]1CC[C@H]2[C@@H]3C[C@H](C)C4=CC(=O)CC[C@]4(C)[C@H]3CC[C@]12C [compound 20, 6α-methylprogesterone] |  |  | 6.16 ± 0.14 | 96% | fold less potent than PROG (calcium influx) [1]: 190 fold |
| CC(=O)[C@H]1CC[C@H]2[C@@H]3C[C@@H](O)C4=CC(=O)CC[C@]4(C)[C@H]3CC[C@]12C [compound 21, 6β-hydroxyprogesterone] |  |  | 6.91 ± 0.10 | 116% |  |
| CC(=O)[C@H]1CC[C@H]2[C@@H]3C[C@@H](C)[C@@]4(O)CC(=O)CC[C@]4(C)[C@H]3CC[C@]12C [compound 22, 5α-hydroxy-6β-methylpregnan-3,20-dione] | 5010 nM | 95% |  |  |  |
| CC(=O)[C@H]1CC[C@H]2[C@@H]3CCC4=CC(=O)CC[C@]4(C)[C@H]3[C@@H](O)C[C@]12C [compound 23, 11β-hydroxyprogesterone] | 18.6 nM | 90% |  |  | fold less potent than PROG (calcium influx) [1]: 5 fold |
| CC(=O)[C@H]1CC[C@H]2[C@@H]3CCC4=CC(=O)CC[C@]4(C)[C@H]3[C@H](O)C[C@]12C [compound 24, 11α-hydroxyprogesterone] |  |  | 6.90 ± 0.08 | 100% | fold less potent than PROG (calcium influx) [1]: 35 fold |
| CC(=O)C1(O)CCC2C3CCC4=CC(=O)CCC4(C)C3CCC21C (stereo not drawn) [compound 25, 17α-hydroxyprogesterone] | 10.5 nM | 115% |  |  | fold less potent than PROG (calcium influx) [1]: threefold |

| SMILES | EC50 [1, 4] | Emax [1] | pEC50, calcium influx, Steroid Alone ([1]; human sperm, mean ±SD) | Emax, %, Steroid Alone [1] | further results |
| --- | --- | --- | --- | --- | --- |
| C[C@]12CC[C@@H](O)C[C@H]1CC[C@@H]1[C@@H]2CC[C@]2(C)[C@@H](C(=O)CO)CC[C@@H]12 [compound 26, 3α,5β-THDOC] |  |  | 5.80 ± 0.26 | 100% | fold lower activity than the corresponding pregnanolones (10–11) [1]: threefold; fold less potent than PROG (calcium influx) [1]: ≥ 240 fold |
| C[C@]12CC[C@@H](O)C[C@@H]1CC[C@@H]1[C@@H]2CC[C@]2(C)[C@@H](C(=O)CO)CC[C@@H]12 [compound 27, 3α,5α-THDOC] |  |  | 6.05 ± 0.21 | 96% | fold lower activity than the corresponding pregnanolones (10–11) [1]: threefold; fold less potent than PROG (calcium influx) [1]: ≥ 240 fold |
| CC(=O)[C@H]1[C@H](O)C[C@H]2[C@@H]3CCC4=CC(=O)CC[C@]4(C)[C@H]3CC[C@@]21C [compound 28, 16α-hydroxyprogesterone] |  |  | 6.77 ± 0.18 | 106% | fold less potent than PROG (calcium influx) [1]: 46 fold |
| CC(=O)O[C@]1(C(C)=O)CC[C@H]2[C@@H]3CCC4=CC(=O)CC[C@]4(C)[C@H]3CC[C@@]21C [compound 29, 17α-acetoxyprogesterone] |  |  |  | 31% |  |
| CC(=O)[C@@]1(O)CC[C@H]2[C@@H]3C[C@H](C)C4=CC(=O)CC[C@]4(C)[C@H]3CC[C@@]21C [compound 30, 17α-hydroxy-6α-methylprogesterone] |  |  | 6.33 ± 0.10 | 96% | fold reduction of activity relative to 17α-hydroxyprogesterone ([1]; addition of a 6α-methyl group): 47 fold |
| C[C@]12CCC(=O)C=C1[C@@H]1C[C@@H]1[C@H]1[C@@H]3[C@@H]4C[C@@H]4[C@@]4(CCC(=O)O4)[C@@]3(C)CC[C@@H]12 [compound 31, drospirenone] | 525 nM | 115% |  |  |  |
| CC(=O)[C@@]1(O)CC[C@H]2[C@@H]3CCC4=CC(=O)CCC4=C3[C@@H](c3ccc(N(C)C)cc3)C[C@@]21C [compound 32, ulipristal] | 3550 nM | 106% |  |  |  |
| CC#C[C@]1(O)CC[C@H]2[C@@H]3CCC4=CC(=O)CCC4=C3[C@@H](c3ccc(N(C)C)cc3)C[C@@]21C [compound 33, mifepristone (RU-486)] | 4680 nM | 109% |  |  |  |
| CC(=O)O[C@]1(C(C)=O)CC[C@H]2[C@@H]3CCC4=CC(=O)CCC4=C3[C@@H](c3ccc(N(C)C)cc3)C[C@@]21C [compound 34, ulipristal acetate] | > 10000 nM | 27% |  |  |  |
| C=C1C[C@H]2[C@@H]3CCC4=CC(=O)CC[C@@H]4[C@H]3CC[C@]2(C)[C@@]1(OC(C)=O)C(C)=O [compound 35, segesterone acetate] |  |  | <5 | 57% |  |
| C[C@]12CC[C@H]3[C@@H](CCC4=CC(=O)CC[C@@]43C)[C@@H]1CC[C@@H]2O [compound 36, testosterone] |  | 114% |  |  | EC50 [1]: 219 nM |
| C[C@]12CC[C@@H]3c4ccc(O)cc4CC[C@H]3[C@@H]1CC[C@@H]2O [compound 37, 17β-estradiol] | 295 nM | 94% |  |  |  |
| C[C@H]1C[C@]2(C)[C@@H](O)CC[C@H]2[C@@H]2CCC3=CC(=O)CC[C@@H]3[C@H]21 [compound 38, 11β-methyl-19-nortestosterone] |  |  | 6.37 ± 0.32 | 85% |  |
| C[C@@H]1CC2=CC(=O)CC[C@@H]2[C@H]2CC[C@]3(C)[C@@H](O)CC[C@H]3[C@@H]21 [compound 39, 7α-methyl-19-nortestosterone] |  |  | 6.25 ± 0.37 | 86% |  |
| C[C@@H]1CC2=CC(=O)CC[C@@H]2[C@@H]2[C@@H]1[C@@H]1CC[C@H](O)[C@@]1(C)C[C@@H]2C [compound 40, 7α,11β-dimethylandrolone] |  |  | 6.06 ± 0.49 | 80% |  |
| C[C@H]1C[C@]2(C)[C@@H](O)CC[C@H]2[C@H]2[C@H]1[C@H]1CCC(=O)C=C1C[C@@H]2C [compound 41, 7β,11β-dimethylandrolone] |  |  | 5.41 ± 0.24 | 42% |  |
| COCC(=O)O[C@]1(CCN(C)CCCc2nc3ccccc3[nH]2)CCc2cc(F)ccc2[C@@H]1C(C)C [mibefradil] |  |  |  |  | block of calcium influx for all modes of channel opening ([2]; blocker 30 µM): completely blocked influx; IC50 ([2]; pIC50, inhibition of PGE1-induced calcium influx, opener 10 nM PGE1 (EC80)): 8320 nM; IC50 ([2]; pIC50, inhibition of l-sirenin-induced calcium influx, opener 3 µM l-sirenin (EC80)): 8130 nM; concentration that completely ablated total and progressive motility ([3]; CASA, human sperm): 30 µM; concentration that completely ablated HAM ([3]; HAM induced with 100 nM PROG or 100 nM PGE1, 4 hours, capacitating conditions): 10 µM; calcium influx elicited by the blocker itself ([1]; ML218 up to 100 µM, mibefradil at higher concentrations): we did not observe a mibefradil-induced calcium influx |
